# Active and inactive are the calls of the source. No cut-off for these calls is given here.
# Key:
# Tubulin (Homo sapiens) [1] = molecular target: T1, Tubulin (Homo sapiens) (UniProt P68371+Q9H4B7+P0DPH7+P68366+Q13509+Q71U36+P04350+Q3ZCM7+P07437+P68363+Q9BQE3+Q6PEY2+Q13885+Q9BVA1+Q9BUF5); test: Inhibition of [3H]colchicine binding to tubulin (unknown origin) at 5 uM relative to control; format: protein-complex assay
# Tubulin = test: Inhibition of tubulin assembly (unknown origin); format: protein-complex assay, Homo sapiens
# OVCAR-8 = test: Antiproliferative activity against human OVCAR-8 cells; format: functional, cell-based
# NCI/ADR-RES = test: Antiproliferative activity against human NCI/ADR-RES cells overexpressing Pgp; format: functional, cell-based
# [2] = Resistance ratio of IC50 for antiproliferative activity against human NCI/ADR-RES cells expressing Pgp to IC50 for antiproliferative activity against human OVCAR-8 cells; format: functional
# Method in brief: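 Resistance ratio: IC50 in Pgp-overexpressing NCI/ADR-RES cells divided by IC50 in parental OVCAR-8 cells.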
# Tubulin (Homo sapiens) [3] = molecular target: T1, Tubulin (Homo sapiens); test: Inhibition of [3H]colchicine binding to tubulin (unknown origin) at 0.5 uM relative to control; format: protein-complex assay
# MCF7 [4] = test: Antiproliferative activity against human MCF7 cells; format: functional, cell-based
# MCF7 [5] = test: Antiproliferative activity against human MCF7 cells expressing TUBB3; format: functional, cell-based
# MCF7 [6] = test: Antitumor activity against human MCF7 cells expressing TUBB3 xenografted in athymic mouse assessed as reduction in tumor growth at 10 mg/kg administered twice in a week; format: functional, organism-based
# [7] = Toxicity in athymic mouse xenografted with human MCF7 cells expressing TUBB3 assessed as effect on body weight at 10 mg/kg administered twice in a week; format: organism-based; conditions: in vivo
# [8] = Resistance ratio of EC50 for antiproliferative activity against human MCF7 cells expressing TUBB3 to EC50 for antiproliferative activity against human MCF7 cells; format: functional
# Method in brief: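 Resistance ratio: EC50 in MCF-7 cells overexpressing βIII-tubulin divided by EC50 in parental wild-type MCF-7 cells.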
# MCF7 [9] = test: Potency index, ratio of EC50 of paclitaxel to EC50 of compound for antiproliferative activity against human MCF7 cells; format: functional
# MCF7 [10] = test: Potency index, ratio of EC50 of paclitaxel to EC50 of compound for antiproliferative activity against human MCF7 cells expressing TUBB3; format: functional
inhibition (Tubulin (Homo sapiens) [1]) [%],IC50 (Tubulin) [nM],IC50 (OVCAR-8) [nM],inhibition (Tubulin (Homo sapiens) [3]) [%],EC50 (MCF7 [4]) [nM],EC50 (MCF7 [5]) [nM],SMILES,IC50 (NCI/ADR-RES) [nM],Ratio IC50 [2],TGI (MCF7 [6]),Activity [7],Ratio EC50 [8],Ratio EC50 (MCF7 [9]),Ratio EC50 (MCF7 [10])
64,2900,880,,,,CN(c1ccc(OC(F)(F)F)cc1)c1nc(Cl)nc2cnn(C)c12,730,0.83,,,,,
99,,,79,,,COc1ccc(N(C)c2nc(C)nc3ccn(C)c23)cc1,,,,,,,
,,5.3,,194,2070,CC(=O)O[C@H]1C(=O)[C@@]2(C)[C@H]([C@H](OC(=O)c3ccccc3)[C@]3(O)C[C@H](OC(=O)[C@H](O)[C@@H](NC(=O)c4ccccc4)c4ccccc4)C(C)=C1C3(C)C)[C@]1(OC(C)=O)CO[C@@H]1C[C@@H]2O [PACLITAXEL],,,Active,Toxic,,,
94,420,17,68,,,COc1ccc2c(c1)CCCN2c1nc(Cl)nc2cnn(C)c12,8,0.47,,,,,
7.1,> 20000,> 5000,,,,COc1ccc(Nc2nc(Cl)nc3cnn(C)c23)cc1,> 5000,,,,,,
92,480,,73,,,COc1ccc(N(C)c2nc(C)nc3c(Cc4ccccc4)cn(C)c23)cc1,,,,,,,
0,,,,,,COc1ccc(Nc2nc(C)nc3cc[nH]c23)cc1,,,,,,,
97,740,9,77,1.7,2.6,COc1ccc(N(C)c2nc(Cl)nc3cnn(C)c23)cc1F,7,0.77,,,1.6,100,600

# Reference: ChEMBL document CHEMBL4813982, “Novel pyrazolo[4,3-d]pyrimidine microtubule targeting agents (MTAs): Synthesis, structure-activity relationship, in vitro and in vivo evaluation as antitumor agents” (Bioorg Med Chem Lett, 2021)
